Bioassay records from PubChem BioAssay.
This is a sample that favours compounds with a hit; in the whole collection about 3.2% have one here.
Ecoli rRNA inh – reduced GFP signal of wild-type E. coli, primary screen, bacterial rRNA inhibitor project, GFP/RFP fluorescence, OD600, single point; E. coli WT GFP vs humanized-ribosome RFP mutants, 24 h; hits give low values; DMSO median 0, no signal -100; GFP signal change (wild-type ribosome), % (concentration not given with the values); 350,000 compounds, 1.6% hits;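 active = significant combined selectivity score with lowered wild-type GFP, culture density cut under 30%, mutant RFP and density less affected; inactive = any of these conditions unmet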
DENV2 CPE rescue – inhibitors of DENV2 cytopathic effect, primary screen, cell-based, plate reader, single concentration. AID 651640, 2012. CPE inhibition, % at 9.99 µM. 350,000 compounds, 1.7% hits. DENV2-infected cells, cytopathic effect rescue; in the data active = CPE inhibition above about 20%, passing the limit was not always enough; inconclusive = no clear call, values can overlap the other calls; tested in BHK-21 cells;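 note: 0% = median of neutral control wells and 100% = median of positive control wells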
AF4-AF9 inh – inhibitors of AF4 peptide binding to AF9, primary screen, biochemical, AlphaScreen, biotin-AF4 peptide, FLAG-AF9, single point; Protein AF-9 (Homo sapiens), P42568; inhibition, % at 10 µM; 350,000 compounds, 0.47% hits; AID 651704, 2012;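 active = every replicate reaching a set inhibition limit, whatever the replicate mean, cut at about 25% in these data; inconclusive = mean inhibition reaches that limit but some replicates miss it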;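 note: 0% = plate neutral control median and 100% = total signal loss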
Target sequence (P42568 whole entry, looked up): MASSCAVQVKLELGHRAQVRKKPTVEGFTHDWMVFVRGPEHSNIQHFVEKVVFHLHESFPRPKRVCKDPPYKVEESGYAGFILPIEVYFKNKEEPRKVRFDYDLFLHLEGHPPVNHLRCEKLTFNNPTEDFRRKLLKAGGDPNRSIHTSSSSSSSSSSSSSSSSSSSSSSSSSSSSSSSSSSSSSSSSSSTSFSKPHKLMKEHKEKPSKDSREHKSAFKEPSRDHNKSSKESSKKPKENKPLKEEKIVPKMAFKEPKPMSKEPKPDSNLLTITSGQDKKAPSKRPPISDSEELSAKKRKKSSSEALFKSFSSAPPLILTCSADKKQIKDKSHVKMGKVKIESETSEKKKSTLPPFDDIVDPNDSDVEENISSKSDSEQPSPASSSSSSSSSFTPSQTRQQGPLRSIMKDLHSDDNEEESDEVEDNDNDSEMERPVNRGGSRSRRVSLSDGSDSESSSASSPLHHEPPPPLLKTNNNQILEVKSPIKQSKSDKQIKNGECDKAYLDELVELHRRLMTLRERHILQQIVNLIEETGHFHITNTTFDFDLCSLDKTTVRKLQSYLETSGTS
PfHsp90 set2 – growth inhibition of PfHsp90-expressing yeast, primary screen, antimalarial PfHsp90 inhibitor project, S. cerevisiae, BacTiter-Glo luminescence, single point, set 2; BacTiter-Glo ATP, 48 h; yeast lacking PDR1 and PDR3 efflux regulators; inhibition, % at 9.4 µM; 310,000 compounds, 0.32% hits; AID 504621, 2011;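 active = every replicate shows inhibition above about 80%, whatever the replicate mean, limit read from the data; inconclusive = mean inhibition reaches the set limit but some replicate falls short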;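 note: 0% = DMSO neutral controls and 100% = 20 µM radicicol positive controls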
S100A4 MyoIIA – inhibitors of S100A4-myosin IIA peptide binding, primary screen, biochemical, fluorescence polarization, TAMRA-MyoIIA peptide. inhibition, % at 10.7 µM. 360,000 compounds, 0.14% hits. AID 652163, 2013;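 active = mean inhibition of at least 70% across replicates, with every replicate also reaching that level; inconclusive = mean inhibition reaches 70% but some replicates fall short; inactive = mean inhibition below 70%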
Target sequence (P26447 whole entry, looked up): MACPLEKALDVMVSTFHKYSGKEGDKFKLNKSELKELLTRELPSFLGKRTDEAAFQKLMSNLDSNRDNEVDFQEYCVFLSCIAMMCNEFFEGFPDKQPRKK
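Test system: S100A4 monomer protein; Medium: HEPES pH 7.2 with CaCl2, KCl, NaCl, DTT, Triton; Probe or stimulus: TAMRA-labelled myosin IIA heavy-chain peptide probe, 5 nM; Doses: one dose per compound; Times: polarization read 5 min after assay mix addition, stable 5–60 min; Benchmarks: neutral control DMSO, positive control TFP.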
Cneo AK release – Cryptococcus neoformans cell lysis inducers, primary screen, AK release luminescence, single concentration; lysis activity, % at 15 µM; C. neoformans lysis, adenylate kinase release luminescence, 4 h; normalised: neutral wells 0, clomiphene wells 100; 360,000 compounds, 0.2% hits; AID 651654, 2012;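 active = mean lysis activity across replicates of at least 80%, whatever share of replicates individually reach that level; inactive = mean lysis activity below 80%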
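Assay system: C. neoformans cells. Amount: yeast cell density of 5 × 10^6 cells/mL. Technique: AK luminescence. Buffer or medium: YPD. Times: static 4 h at 37 °C with compound, 1 h detection. Dosing: single-point compound dose. Read-out: lysis from increased AK signal.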
An asterisk follows results filed as active; ? = inconclusive; nt = not tested or not shown; ! = not confirmed by another sample.

SMILES	Ecoli rRNA inh	DENV2 CPE rescue	AF4-AF9 inh	PfHsp90 set2	S100A4 MyoIIA	Cneo AK release
COc1ccc(NC(=O)Nc2ccc3c(c2)C(=O)N([C@H](C)CO)C[C@H](C)[C@H](CN(C)Cc2ccc(C(=O)O)cc2)OCCCC[C@H](C)O3)cc1	-1.3	?	-2.6	nt	25.0	37.1
S=C(Nc1ccccc1)N1N=CCC1c1ccccc1 (configuration not stated)	nt	nt	nt	-24.7	nt	-3.1
C[C@@H]1CN([C@@H](C)CO)C(=O)CCCn2cc(nn2)CO[C@H]1CN(C)Cc1ccc(O)cc1	2.5	-15.1	-0.7	nt	6.7	-3.5
CCCC(=O)N1CCC2(CC1)CN(C(=O)CC)[C@@H](CO)c1c2c2ccc(OC)cc2n1C	-2.8	6.0	-1.4	nt	3.5	nt
C[C@H](CO)N1C[C@H](C)[C@H](CN(C)Cc2ccc(C(=O)O)cc2)Oc2ccc(NS(=O)(=O)c3cn(C)cn3)cc2C1=O	-1.5	40.9*	-0.6	nt	14.2	-2.7
COC(=O)c1cn(C(=O)c2ccc(OC)c(OC)c2)c2ccccc12	-17.6	25.8*	-5.4	6.4	-1.0	-0.9
NS(=O)(=O)c1ccc(NC(=O)Nc2ccc(Cl)cc2)cc1	-26.4*	3.7	-3.3	-3.1	-1.9	nt
CCCc1sc(N/N=C/c2ccccn2)nc1-c1ccc(F)cc1	nt	nt	nt	124.1*	nt	-0.1
COc1cc(NC(=O)c2nccn2C)cc(C(=O)Nc2cccc(C(F)(F)F)c2)c1	4.2	110.0*!	-4.1	-6.7	-3.2	0.4
O=C(C[C@@H]1C[C@H]2c3cc(NC(=O)NC4CCCC4)ccc3O[C@H]2[C@H](CO)O1)NCCc1ccccc1	-1.1	-3.1	0.8	nt	111.1*	0.2
CCOC(=O)c1c(C)oc2ccc(NS(=O)(=O)c3cccs3)cc12	-29.9*	1.6	-0.7	-32.2	-4.4	nt
O=C(O)c1ccc(S(=O)(=O)Nc2cccc(CP(=O)(c3ccccc3)c3ccccc3)c2)cc1	2.0	3.2	-6.6	6.1	0.4	2.5
COc1ccc(NC(=O)Nc2cccc3c2O[C@H](CN(C)C(=O)NC2CCCCC2)[C@H](C)CN([C@@H](C)CO)C3=O)cc1	-5.2	88.4*	2.7	nt	2.6	56.8
C[C@H](CO)N1C[C@H](C)[C@@H](CN(C)C(=O)NC2CCCCC2)OCCCC[C@H](C)Oc2ccc(NS(=O)(=O)c3ccc(F)cc3)cc2C1=O	1.0	1.5	-1.9	nt	-15.8	-1.6
Cc1cc(OCC(=O)NC(Cc2ccc(Cl)cc2)C(=O)O)c2c(C)c(C)c(=O)oc2c1 (configuration not stated)	nt	91.9*	1.4	8.8	21.2	-3.3
CCOC(=O)Nc1sc(C)c(C)c1C(=O)OCC	-19.9*	4.4	-1.8	-16.0	2.5	nt
O=C(Nc1ccccc1Cl)N1C[C@@H]2[C@H](c3ccccc31)[C@@H](CO)N2Cc1ccccc1	-19.6	-2.9	3.3	nt	9.5	-2.4
CO[C@H]1CN(C)C(=O)c2cc(NC(=O)Nc3ccccc3)ccc2OC[C@@H](C)N(C(C)=O)C[C@@H]1C	0.0	9.4	1.7	nt	-4.6	-2.3
COCC(=O)N1[C@H](C#N)[C@H](c2ccccc2-c2ccccc2)[C@@H]1CO	4.1	0.6	-2.0	nt	1.3	nt
CCCNC(=O)Nc1ccc2c(c1)OC[C@@H](C)N(C(=O)c1ccccc1F)C[C@@H](C)[C@H](OC)CN(C)C2=O	1.6	-7.1	0.2	nt	-2.6	-2.9
C/C=C(\C)C(=O)Nc1cccc(C2=NOC3(C2)C[C@@H](C(N)=O)N(C(=O)/C(C)=C/C)C3)c1 (some centres not stated)	-2.6	30.2*	-2.1	10.7	-2.9	8.3
C[C@@H]1CN([C@@H](C)CO)C(=O)c2cccc(NC(=O)C3CC3)c2O[C@@H]1CN(C)C(=O)Nc1ccc2c(c1)OCO2	2.1	0.9	-8.6	nt	4.0	0.3
COc1ccc(NS(=O)(=O)c2cccc(NC(=O)c3ccc(Cl)nc3)c2)cc1	-24.7*	-4.9	1.7	12.8	-5.8	nt
CCCCCc1c(-c2ccccc2OC)ncn1CCc1ccccc1OC	-30.2	26.3*	9.9	nt	-5.9	nt
COc1cc2c(cc1OC)CN(C(=O)CCOc1ccccc1C)CC2	-15.7	44.1*	-7.8	9.7	-3.7	-2.6
SMILES	Ecoli rRNA inh	DENV2 CPE rescue	AF4-AF9 inh	PfHsp90 set2	S100A4 MyoIIA	Cneo AK release
O=C(C[C@@H]1CC[C@@H](NC(=O)C2CCC2)[C@@H](CO)O1)NCC1CC1	-0.4	2.5	-1.6	nt	-8.5	-24.1
COc1ccc(C(=O)Nc2ccc(S(=O)(=O)Nc3nccc(C)n3)cc2)cc1	11.4	4.6	-1.6	15.8	-3.9	0.7
CCc1cccc(-n2c(C)cc(O)cc2=O)c1	-4.2	61.2*	nt	nt	-1.2	nt
C[C@@H]1CCCCO[C@@H](CN(C)CC2CC2)[C@H](C)CN([C@@H](C)CO)C(=O)c2cc(NC(=O)c3ccncc3)ccc2O1	3.5	1.9	-1.0	nt	-42.2	-3.6
CN1C(=O)c2cc(NS(C)(=O)=O)ccc2OC[C@@H]2O[C@@H](CC(=O)O)CC[C@@H]21	3.9	-9.1	-1.4	nt	0.6	89.9*
C[C@H](CO)N1C[C@H](C)[C@H](CN(C)C(=O)Nc2cc(F)ccc2F)Oc2ncc(C#CCN(C)C)cc2C1=O	3.8	?	2.2	nt	1.7	56.0
COc1ccccc1CN1C(=O)c2ccccc2[C@@]2(Cc3ccccc3N(CCN3CCOCC3)C2=O)[C@@H]1c1ccc(CO)cc1	nt	-3.1	-2.5	nt	12.3	19.8
C[C@@H]1CCCCO[C@@H](CN(C)C(=O)Cc2ccccc2)[C@@H](C)CN([C@H](C)CO)C(=O)c2cc(NC(=O)Nc3ccccc3)ccc2O1	2.0	-4.3	-0.7	nt	-12.4	0.6
O=c1c2cc(Br)ccc2[nH]c(=S)n1Cc1ccccn1	1.3	31.3*	2.9	3.2	0.1	nt
CC(C)c1ccccc1NC(=S)NN(Cc1ccccc1)c1ccccc1	nt	nt	nt	22.5	nt	230.6*
CO[C@H]1CN(C)C(=O)c2cc(NC(C)=O)ccc2OC[C@@H](C)N(C(=O)C2CCCCC2)C[C@H]1C	-2.3	0.0	2.4	nt	1.1	-7.2
Cc1ccc2[nH]c3c(Cl)ncnc3c2c1	-29.3*	6.1	6.3	26.5	-2.5	-0.7
Cc1ccc(N(C)c2nc(N)nc(N)c2N=O)cc1	93.8	0.7	1.0	nt	191.0*	nt
COc1ccc2c3c([nH]c2c1)[C@H](CO)N(Cc1ccccc1)CC31CN(C(=O)c2cccnc2)C1	-9.8	-16.4	0.2	nt	6.8	nt
C[C@H](CO)N1C[C@H](C)[C@@H](CN(C)C(=O)c2ccccc2)OCCCC[C@H](C)Oc2ccc(NC(=O)C3CCCCC3)cc2C1=O	-3.4	33.6*	-0.9	nt	-14.7	1.0
CCCC(=O)N(CCN(Cc1ccccc1)C(=O)CCC)Cc1ccccc1	nt	nt	nt	-3.8	nt	8.4
